Where no end group is shown, it is not given here.
Assays:
HIV Vif = details: micromolar levels of chelator; cited from earlier work
[1] = Zinc-induced aggregation by light scattering; format: physicochemical; details: 15 µM peptide, 1 molar equivalent Zn2+, 200 mM MOPS pH 7.4, 80 mM NaCl, 1.8 mM TCEP, 20 °C, 200 s
Procedure, shortened: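 Wild-type and mutant peptides handled anaerobically in TCEP buffers; concentration set by A280 in 6M guanidine hydrochloride. Zn(NO3)2 hand-mixed into sample in a Peltier-held cuvette. Light scattering followed over time on a single-photon counting fluorometer; single exponential functions fitted to intensity versus time.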

[2] = system: GST-Cul5 (human Cul5 amino acids 1–384); experiment: HCCHp pull-down by GST-Cul5; format: binding; details: GST control, 40 µM Zn(NO3)2 vs no zinc
Procedure, shortened: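 GST-Cul5 (human Cul5 residues 1–384, from E. coli) immobilised on glutathione resin, 10 min at 4 °C, in 50 mM HEPES pH 7.4, 150 mM NaCl, 200 µM TCEP; 20 µM peptide added for 10 min; split, ±40 µM Zn(NO3)2 for 10 min; six washes; SDS-PAGE, SYPRO Ruby stain; bands normalised to a 27-kDa marker and quantified against peptide and GST-Cul5 standard curves.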

Row | Molecule | Effect of chelator on Cul5 recruitment and APOBEC3G degradation (HIV Vif) | Total change in scattered light intensity, rank order of peptides [1] | Change in amount of HCCHp bound to GST when zinc was included [2]
1 | c1ccc(CN(CCN(Cc2ccccn2)Cc2ccccn2)Cc2ccccn2)nc1 [N,N,N′,N′-tetrakis-(2-pyridylmethyl) ethylenediamine] | inhibits Cul5 recruitment and APOBEC3G degradation |  | 
2 | ELADQLIALYYFDCFSDSAIRKALLGHIVSPRCEYQAGHNKV (cysteines drawn unpaired) [H108A] |  | H108A < H139A < H127A < wild type < C114S < C114/133S < C133S | 
3 | ELADQLIHLYYFDCFSDSAIRKALLGAIVSPRCEYQAGHNKV (cysteines drawn unpaired) [H127A] |  | H108A < H139A < H127A < wild type < C114S < C114/133S < C133S | 
4 | ELADQLIHLYYFDCFSDSAIRKALLGHIVSPRCEYQAGANKV (cysteines drawn unpaired) [H139A] |  | H108A < H139A < H127A < wild type < C114S < C114/133S < C133S | 
5 | ELADQLIHLYYFDCFSDSAIRKALLGHIVSPRCEYQAGHNKV (cysteines drawn unpaired) [HCCHp] |  | H108A < H139A < H127A < wild type < C114S < C114/133S < C133S | did not increase significantly
6 | ELADQLIHLYYFDCFSDSAIRKALLGHIVSPRSEYQAGHNKV [C133S] |  | H108A < H139A < H127A < wild type < C114S < C114/133S < C133S | 
7 | ELADQLIHLYYFDSFSDSAIRKALLGHIVSPRCEYQAGHNKV [C114S] |  | H108A < H139A < H127A < wild type < C114S < C114/133S < C133S | 
